Test results: ChEMBL document CHEMBL3091449, “Synthesis and antimicrobial profile of N-substituted imidazolium oximes and their monoquaternary salts against multidrug resistant bacteria” (2013)

Legend:
Type in all cases: functional
Pseudomonas aeruginosa [1] = experiment: Ratio of meropenem MIC to compound MIC for Pseudomonas aeruginosa isolate 197
Pseudomonas aeruginosa [2] = experiment: Ratio of imipenem MIC to compound MIC for Pseudomonas aeruginosa isolate 197
Acinetobacter baumannii [3] = experiment: Ratio of meropenem MIC to compound MIC for Acinetobacter baumannii isolate 170
Acinetobacter baumannii [4] = experiment: Ratio of imipenem MIC to compound MIC for Acinetobacter baumannii isolate 170
Pseudomonas aeruginosa [5] = experiment: Antibacterial activity against GIM-1 expressing Pseudomonas aeruginosa isolate 197 after 18 to 24 hrs by two-fold broth microdilution assay
Method in brief: (§1)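 CLSI two-fold broth microdilution was used. Compounds were dissolved in DMSO, brought to 10 mg/mL in medium, then serially diluted in Mueller Hinton broth over 400–0.09 µg/mL. Overnight MHB cultures were diluted to 10^6 CFU/mL, and 10 µL was added per well. Plates were incubated 18–24 h at 37 °C, then 0.2 mg/mL INT was added for 30 min at 37 °C. MIC was the lowest concentration with no visible growth or pink colour, triplicate.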

Acinetobacter baumannii [6] = experiment: Antibacterial activity against SIM-1 expressing Acinetobacter baumannii isolate 170 after 18 to 24 hrs by two-fold broth microdilution assay
Method in brief: (§2)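 CLSI two-fold broth microdilution. Compounds dissolved in DMSO, 10 mg/mL stock, serially diluted to 400–0.09 µg/mL in Mueller Hinton broth. Wells inoculated with 10^6 CFU/mL bacteria and incubated 18–24 h at 37 °C. 0.2 mg/mL INT added for 30 min. MIC taken as the lowest concentration with no visible growth or pink colour. Triplicate.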

Escherichia coli [7] = experiment: Antibacterial activity against […] expressing Escherichia coli isolate 235 after 18 to 24 hrs by two-fold broth microdilution assay; method in brief: as §2
Escherichia coli [8] = experiment: Antibacterial activity against TEM-1/SHV-12 expressing Escherichia coli isolate 237 after 18 to 24 hrs by two-fold broth microdilution assay; method in brief: as §2
Escherichia coli [9] = experiment: Antibacterial activity against […] expressing Escherichia coli isolate 4024 after 18 to 24 hrs by two-fold broth microdilution assay; method in brief: as §2
Aeromonas caviae [10] = experiment: Antibacterial activity against TEM-1/CTX-M-15 expressing Aeromonas caviae isolate 260 after 18 to 24 hrs by two-fold broth microdilution assay; method in brief: as §1
Aeromonas caviae [11] = experiment: Antibacterial activity against […] expressing Aeromonas caviae isolate 258 after 18 to 24 hrs by two-fold broth microdilution assay; method in brief: as §1
Aeromonas hydrophila [12] = experiment: Antibacterial activity against TEM-1/SHV-12 expressing Aeromonas hydrophila isolate 268 after 18 to 24 hrs by two-fold broth microdilution assay; method in brief: as §1
Kluyvera intermedia = experiment: Antibacterial activity against TEM-1/SHV-12/[…] expressing Enterobacter intermedius isolate 243 after 18 to 24 hrs by two-fold broth microdilution assay; method in brief: as §1
Enterobacter cloacae [13] = experiment: Antibacterial activity against CTX-15 expressing Enterobacter cloacae isolate 51 after 18 to 24 hrs by two-fold broth microdilution assay
Enterobacter cloacae [14] = experiment: Antibacterial activity against TEM-1/CTX-M-15 expressing Enterobacter cloacae isolate 62 after 18 to 24 hrs by two-fold broth microdilution assay
Enterobacter cloacae [15] = experiment: Antibacterial activity against TEM-1/SHV-12 expressing Enterobacter cloacae isolate 306 after 18 to 24 hrs by two-fold broth microdilution assay
Aeromonas hydrophila [16] = experiment: Ratio of gentamicin MIC to compound MIC for Aeromonas hydrophila FNSST 014
Klebsiella pneumoniae [17] = experiment: Ratio of gentamicin MIC to compound MIC for Klebsiella pneumoniae FNSST 011
Escherichia coli [18] = experiment: Ratio of gentamicin MIC to compound MIC for Escherichia coli FNSST 982
Klebsiella pneumoniae [19] = experiment: Antibacterial activity against TEM-1/SHV-12 expressing Klebsiella pneumoniae isolate 303 after 18 to 24 hrs by two-fold broth microdilution assay; method in brief: as §1
Pseudomonas aeruginosa [20] = experiment: Ratio of gentamicin MIC to compound MIC for Pseudomonas aeruginosa FNSST 982
[21] = test system: Stenotrophomonas maltophilia; experiment: Antibacterial activity against […] expressing Stenotrophomonas maltophilia isolate 125 after 18 to 24 hrs by two-fold broth microdilution assay; method in brief: as §1
Aeromonas hydrophila [22] = experiment: Antibacterial activity against Aeromonas hydrophila FNSST 014 after 18 to 24 hrs by two-fold broth microdilution assay; method in brief: as §1
Pseudomonas aeruginosa [23] = experiment: Antibacterial activity against Pseudomonas aeruginosa FNSST 982 after 18 to 24 hrs by two-fold broth microdilution assay; method in brief: as §1
Klebsiella pneumoniae [24] = experiment: Antibacterial activity against Klebsiella pneumoniae FNSST 011 after 18 to 24 hrs by two-fold broth microdilution assay; method in brief: as §1
Escherichia coli [25] = experiment: Antibacterial activity against Escherichia coli FNSST 982 after 18 to 24 hrs by two-fold broth microdilution assay; method in brief: as §1
Clostridium perfringens [26] = experiment: Antibacterial activity against Clostridium perfringens FNSST 4999 after 18 to 24 hrs by two-fold broth microdilution assay; method in brief: as §2
Staphylococcus aureus [27] = experiment: Antibacterial activity against Staphylococcus aureus ATCC 25923 after 18 to 24 hrs by two-fold broth microdilution assay; method in brief: as §1
Enterococcus faecalis [28] = experiment: Antibacterial activity against Enterococcus faecalis ATCC 29212 after 18 to 24 hrs by two-fold broth microdilution assay; method in brief: as §1
Bacillus cereus [29] = experiment: Antibacterial activity against Bacillus cereus ATCC 11778 after 18 to 24 hrs by two-fold broth microdilution assay; method in brief: as §1
Aspergillus fumigatus = experiment: Antifungal activity against Aspergillus fumigatus FNSST 3833 assessed as diameter of zone of inhibition at 250 ug/disc after 72 hrs by disc diffusion method; conditions: FNSST 3833, 72 h, read-out: DIZ
Method in brief: (§3)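 Fungi were grown overnight at 30 °C in Sabouraud dextrose broth to 10^4 cfu/mL, and 100 µL was spread on Sabouraud dextrose agar. 6 mm discs carried 250 µg (25 µL of a 10 mg/mL stock in 96% ethanol), with ethanol as the negative control. Incubation was at 30 °C for 48 h (yeast) or 72 h (molds). Zone diameter was read including the disc, in triplicate, mean ± SE.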

Talaromyces funiculosus = experiment: Antifungal activity against Penicillium funiculosum FNSST 3724 assessed as diameter of zone of inhibition at 250 ug/disc after 72 hrs by disc diffusion method; conditions: FNSST 3724, 72 h, read-out: DIZ; method in brief: as §3
Aeromonas hydrophila [30] = experiment: Antibacterial activity against Aeromonas hydrophila FNSST 014 assessed as diameter of zone of inhibition at 250 ug/disc after 24 hrs by disc diffusion method; conditions: FNSST 014, 24 h, read-out: DIZ
Method in brief: (§4)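 Bacteria were grown overnight at 37 °C in TSB to about 10^6 cfu/mL, and 100 µL was spread on Mueller Hinton agar. Sterile 6 mm discs were each loaded with 25 µL of a 10 mg/mL stock in 96% ethanol, giving 250 µg/disc. Ethanol served as the negative control. Plates were incubated 24 h at 37 °C. Inhibition zone diameter was measured including the disc, in triplicate, as mean ± SE.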

Pseudomonas aeruginosa [31] = experiment: Antibacterial activity against Pseudomonas aeruginosa FNSST 982 assessed as diameter of zone of inhibition at 250 ug/disc after 24 hrs by disc diffusion method; conditions: FNSST 982, 24 h, read-out: DIZ; method in brief: as §4
Klebsiella pneumoniae [32] = experiment: Antibacterial activity against Klebsiella pneumoniae FNSST 011 assessed as diameter of zone of inhibition at 250 ug/disc after 24 hrs by disc diffusion method; conditions: FNSST 011, 24 h, read-out: DIZ; method in brief: as §4
Escherichia coli [33] = experiment: Antibacterial activity against Escherichia coli FNSST 982 assessed as diameter of zone of inhibition at 250 ug/disc after 24 hrs by disc diffusion method; conditions: FNSST 982, 24 h, read-out: DIZ; method in brief: as §4
Clostridium perfringens [34] = experiment: Antibacterial activity against Clostridium perfringens FNSST 4999 assessed as diameter of zone of inhibition at 250 ug/disc after 24 hrs by disc diffusion method; conditions: FNSST 4999, 24 h, read-out: DIZ
Method in brief: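 Disc diffusion per CLSI: 100 µL of 10^6 cfu/mL bacterial suspension spread on Mueller Hinton agar. 6 mm discs loaded with 25 µL of 10 mg/mL compound stock in 96% ethanol (250 µg/disc); ethanol as negative control. Incubated 24 h at 37 °C. Inhibition zone diameter measured in mm including the disc, triplicate, reported as mean ± SE.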

Staphylococcus aureus [35] = experiment: Antibacterial activity against Staphylococcus aureus ATCC 25923 assessed as diameter of zone of inhibition at 250 ug/disc after 24 hrs by disc diffusion method; conditions: ATCC 25923, 24 h, read-out: DIZ; method in brief: as §4
Enterococcus faecalis [36] = experiment: Antibacterial activity against Enterococcus faecalis ATCC 29212 assessed as diameter of zone of inhibition at 250 ug/disc after 24 hrs by disc diffusion method; conditions: ATCC 29212, 24 h, read-out: DIZ; method in brief: as §4
Bacillus cereus [37] = experiment: Antibacterial activity against Bacillus cereus ATCC 11778 assessed as diameter of zone of inhibition at 250 ug/disc after 24 hrs by disc diffusion method; conditions: ATCC 11778, 24 h, read-out: DIZ; method in brief: as §4
Candida albicans = experiment: Antifungal activity against Candida albicans ATCC 10231 assessed as diameter of zone of inhibition at 250 ug/disc after 48 hrs by disc diffusion method; conditions: ATCC 10231, 48 h, read-out: DIZ; method in brief: as §3

## O/N=C/c1n(Cc2ccccc2)cc[n+]1-c1ccc(F)cc1.[Br-]
Pseudomonas aeruginosa [1]
  Ratio: 20
Pseudomonas aeruginosa [2]
  Ratio: 20
Acinetobacter baumannii [3]
  Ratio: 20
Acinetobacter baumannii [4]
  Ratio: 20
Pseudomonas aeruginosa [5]
  MIC: 0.39 µg/mL
Acinetobacter baumannii [6]
  MIC: 0.78 µg/mL
Escherichia coli [7]
  MIC: 6.25 µg/mL
Escherichia coli [8]
  MIC: 3.12 µg/mL
Escherichia coli [9]
  MIC: 1.56 µg/mL
Aeromonas caviae [10]
  MIC: 12.5 µg/mL
Aeromonas caviae [11]
  MIC: 12.5 µg/mL
Aeromonas hydrophila [12]
  MIC: 12.5 µg/mL
Kluyvera intermedia
  MIC: 6.25 µg/mL
Enterobacter cloacae [13]
  MIC: 6.25 µg/mL
Enterobacter cloacae [14]
  MIC: 6.25 µg/mL
Enterobacter cloacae [15]
  MIC: 6.25 µg/mL
Aeromonas hydrophila [16]
  Ratio: 2.5
Klebsiella pneumoniae [17]
  Ratio: 2.5
Escherichia coli [18]
  Ratio: 2.5
Klebsiella pneumoniae [19]
  MIC: 12.5 µg/mL
Pseudomonas aeruginosa [20]
  Ratio: 2.5
[21]
  MIC: 12.5 µg/mL
Aeromonas hydrophila [22]
  MIC: 12.5 µg/mL
Pseudomonas aeruginosa [23]
  MIC: 25 µg/mL
Klebsiella pneumoniae [24]
  MIC: 1.56 µg/mL
Escherichia coli [25]
  MIC: 12.5 µg/mL
Clostridium perfringens [26]
  MIC: 25 µg/mL
Staphylococcus aureus [27]
  MIC: 6.25 µg/mL
Enterococcus faecalis [28]
  MIC: 6.25 µg/mL
Bacillus cereus [29]
  MIC: 6.25 µg/mL
Aspergillus fumigatus
  zone of inhibition at 250 µg/disc: 19.4 mm
Talaromyces funiculosus
  zone of inhibition at 250 µg/disc: 17.9 mm
Aeromonas hydrophila [30]
  zone of inhibition at 250 µg/disc: 16.5 mm
Pseudomonas aeruginosa [31]
  zone of inhibition at 250 µg/disc: 15.9 mm
Klebsiella pneumoniae [32]
  zone of inhibition at 250 µg/disc: 14.7 mm
Escherichia coli [33]
  zone of inhibition at 250 µg/disc: 15.3 mm
Clostridium perfringens [34]
  zone of inhibition at 250 µg/disc: 11.4 mm
Staphylococcus aureus [35]
  zone of inhibition at 250 µg/disc: 19.9 mm
Enterococcus faecalis [36]
  zone of inhibition at 250 µg/disc: 19.6 mm
Bacillus cereus [37]
  zone of inhibition at 250 µg/disc: 18.3 mm
Candida albicans
  zone of inhibition at 250 µg/disc: 21.9 mm
